Compound activity (PubChem BioAssay)
M1 antag = M1 muscarinic receptor (rat) antagonism; P08482; 64,000 compounds, 3.4% hits; B-score at 10 µM; AID 628; CHO-M1 cells, Fluo-4 calcium, ACh EC80 antagonist mode; hits give low values;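 active = calcium fluorescence response, raw or row-and-column corrected B-score, differing from the plate sample mean either way at a set confidence level, mostly lower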
Target sequence (P08482 whole entry, looked up): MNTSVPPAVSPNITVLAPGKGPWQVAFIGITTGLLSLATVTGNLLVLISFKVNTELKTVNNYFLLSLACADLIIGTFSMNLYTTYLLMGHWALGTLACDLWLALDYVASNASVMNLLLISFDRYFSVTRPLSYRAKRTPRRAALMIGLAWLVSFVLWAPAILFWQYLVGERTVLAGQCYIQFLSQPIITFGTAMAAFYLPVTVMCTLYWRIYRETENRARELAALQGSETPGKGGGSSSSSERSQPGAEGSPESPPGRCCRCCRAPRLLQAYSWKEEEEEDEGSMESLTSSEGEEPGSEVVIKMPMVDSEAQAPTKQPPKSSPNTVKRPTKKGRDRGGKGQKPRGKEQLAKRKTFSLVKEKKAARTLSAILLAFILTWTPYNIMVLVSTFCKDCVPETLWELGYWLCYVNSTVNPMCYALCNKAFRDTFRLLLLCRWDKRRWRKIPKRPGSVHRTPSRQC
M1 agonist = activates the M1 muscarinic receptor. CHO-M1 cells, Fluo-4 calcium fluorescence, agonist mode; hits give high values. 64,000 compounds, 3% hits. B-score at 10 µM. AID 626;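 active = fluorescence rise, raw or as B-score row- and column-corrected plate score, outside the 99.7% band of its plate's samples, either direction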
RORA act = RORA (human) activation; P35398; CHO-K1 Gal4-RORA LBD luciferase reporter, luminescence; percent increase over mock-subtracted basal signal; activation, % at 10 µM; 65,000 compounds, 1.5% hits;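 active = activation above the mean of all tested compounds plus 3 SD, cut at about 49% in these data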
D1 mod = allosteric modulators of human D1 dopamine receptor; B-score at 10 µM; P21728; 58,000 compounds, 5.9% hits; HEK293 D1, CRE-luciferase, dopamine EC30 potentiation; actives deviate in either direction;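 active = luminescence count or its row- and column-corrected plate score outside the 99.7% band of the plate's sample wells, on either side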
SF-1 act = SF-1 (human) activation; Q13285; CHO-K1 Gal4-SF-1 LBD luciferase reporter; % increase over DMSO SF-1-specific signal; activation, % at 10 µM; 65,000 compounds, 1.9% hits;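 active = activation above the mean activation of all tested compounds plus 3 SD, cut at about 50% in these data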
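Assay system: CHO-K1 cells co-transfected with Gal4 DBD–human SF-1 LBD, 5xGal4 luciferase reporter / Input: 4,000 cells per well / Incubation: 20 h compound exposure at 37 °C after 1 h cell settling / Detection: SteadyLite luciferase luminescence / Control set: DMSO negative control and −SF1 background wells / Replication: one test per compound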
mHtt clearance = mutant huntingtin protein clearance. HeLa Exon1htt(103Q)mCFP, aggregate imaging; zero = plate's median compound well. inhibition, % at 1.5 µM. 47,000 compounds, 0.42% hits. AID 853;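 active = inhibition of aggregate fluorescence above about 70%, also judged a hit by eye on the cell image, limit read from the data, passing the limit was not always enough; inconclusive = no rule stated for this call; inactive = not judged a hit on image review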;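 also: cells exposed to compound for three days before fixation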
M1 agonist conf = confirmation of rat M1 muscarinic receptor agonists; shares compounds with M1 agonist; CHO-M1 cells, Fluo-4 calcium fluorescence, agonist mode; actives lie on both sides; fluorescence change (max-min) at 10 µM; 1,700 compounds, 19% hits;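 active = fluorescence change differs from the solvent-only DMSO control mean at a set confidence level in both duplicate runs; inconclusive = differs from solvent-only control mean in just one of two runs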;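 also: an EC20 dose of acetylcholine follows compound addition during the same imaging run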
M4 agonist ctr = rat M4 muscarinic agonism, M1 counter-screen; shares compounds with M1 agonist; CHO M4/Gqi5 cells, Fluo-4 calcium fluorescence, agonist mode; actives lie on both sides; fluorescence change (max-min) at 10 µM; 1,700 compounds, 9% hits; AID 1741;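 active = fluorescence change differing from the plate's solvent-only control wells at 99.7% confidence in both duplicates, whether higher or lower; inconclusive = differs from solvent controls in only one of two duplicates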
Numbers stand for hits; – = inactive; ? = inconclusive; · = no result shown. An excerpt weighted towards active compounds, which were near 11% of everything screened.

SMILES | M1 antag | M1 agonist | RORA act | D1 mod | SF-1 act | mHtt clearance | M1 agonist conf | M4 agonist ctr
CCCc1nc2ccccc2c(=O)n1/N=C/c1c(C)[nH]n(-c2ccc(C)cc2)c1=O | – | – | – | – | – | · | · | ·
COc1cccc(CNn2c(-c3cccc(C)c3)nc3ccccc3c2=O)c1O | – | 8.6 | – | – | – | – | ? | –
CCCCNC(=O)N(O)C1N(CCCC)C(=O)N(CC(=O)OC)C1(C)C (configuration not stated) | · | · | · | · | · | – | · | ·
Cc1ccc(C(=O)N2CCN(S(C)(=O)=O)C2)cc1 | – | 4 | – | – | – | – | ? | –
COc1ccc(CN(Cc2cc3cccc(C)c3[nH]c2=O)C(=O)N(C)C)cc1 | – | 3.54 | – | – | – | · | – | –
CCn1cc(C(=O)N2CCOCC2)c(=O)c2cc(S(=O)(=O)N(C)C3CCCCC3)ccc21 | – | – | – | – | – | · | · | ·
O=C(Nc1ccccc1C(=O)NC(Cc1c[nH]c2ccccc12)C(=O)O)c1ccco1 (configuration not stated) | – | -2.6 | – | – | – | – | -28 | –
CC(=O)Nc1ccc(C(=O)NC(CC(=O)O)c2ccc(Cl)cc2)cc1 (configuration not stated) | · | · | · | · | · | – | · | ·
O=C(Nc1ccc(CCC(=O)N2CCCC2)cc1)c1ncn[nH]1 | – | 1.83 | – | · | – | · | – | –
CCCCc1ccc(-c2ccc(Br)cc2)nc1 | · | · | · | · | · | – | · | ·
COC(=O)c1ccccc1NC(=O)Cn1cc(Br)cn1 | – | – | – | – | – | – | · | ·
Cc1cc(C)nc(/N=C2\NC(=O)CC(C(=O)O)N2CCc2c[nH]c3ccccc23)n1 (configuration not stated) | – | 3.2 | – | · | – | – | – | –
COc1cc(OC)nc(NC(=O)NS(=O)(=O)c2ccc(OC(F)(F)F)cc2)n1 | – | – | – | – | – | – | · | ·
CCCn1nnnc1SCC(=O)N(C(C)C)C(C)C | – | – | – | · | – | · | · | ·
CCc1[nH]nc2c1C(c1ccsc1)C(C#N)=C(N)O2 (configuration not stated) | · | · | · | · | · | – | · | ·
Cc1nc(-c2ccccn2)sc1C(=O)Nc1ccc(F)cc1 | · | · | · | · | · | – | · | ·
Clc1ccc(C(c2nnnn2C2CCCC2)N2CCSCC2)cc1 (configuration not stated) | – | 8.02 | – | · | – | – | – | ?
COc1ccccc1NC(=O)CN(Cc1ccco1)C(=O)c1ccc(-n2nc(C)cc2C)cc1 | – | 5.9 | – | – | – | – | – | ?
Cc1ccc(-n2nnnc2SCC(=O)N2c3ccccc3NC(=O)C2(C)C)cc1 | – | – | – | – | – | · | · | ·
COc1ccc(NCc2cc3cc(OC)ccc3[nH]c2=O)cc1 | – | 3.84 | – | · | – | · | – | –
COCCCn1c(SCC(=O)OC2CCCCC2)nnc1-c1cccs1 | – | – | – | · | – | – | · | ·
O=C(Cn1cc2c(n1)CCCC2)N1CCc2ccccc21 | – | – | – | – | – | · | · | ·
O=C(Cc1coc(-c2ccc(F)cc2)n1)NCc1ccccc1 | – | – | – | – | – | · | · | ·
O=C(NCC1CCCO1)c1ccccc1-c1nc(-c2ccccc2)no1 (configuration not stated) | – | 2.37 | – | · | – | · | – | ?
O=C(Nc1ccc(Cl)cc1)NC1CCCC1Cc1ccco1 (configuration not stated) | -2.1 | 4.83 | – | – | – | – | ? | –
SMILES | M1 antag | M1 agonist | RORA act | D1 mod | SF-1 act | mHtt clearance | M1 agonist conf | M4 agonist ctr
CCn1cnc2cc(NCc3ccncc3)ccc21 | – | – | – | – | – | – | · | ·
O=C(CCSc1nnc(-c2ccco2)o1)Nc1ccc(Cl)cc1 | – | – | – | – | – | · | · | ·
c1ccc(-n2nnnc2SCCCSc2nc3ccccc3s2)cc1 | – | 26.8 | – | – | – | · | – | ?
O=C(C1CC(c2ccccc2O)=NO1)N1CCCCC1 (configuration not stated) | · | · | · | · | · | – | · | ·
N#CCSc1nc2c(cc1C#N)CCCC2 | – | – | – | – | – | · | · | ·
CCOC(=O)C1CCCN(C/C(O)=C(\C#N)c2nc(-c3ccc(Cl)cc3)cs2)C1 (configuration not stated) | – | 21 | – | – | – | – | ? | –
